A short description of experiment [1]: Immunostimulating activity in BALb/c mouse splenocytes assessed as increase in concanavalin A-induced cell proliferation at 50 uM after 72 hrs by MTT assay. Format: functional, Splenocyte. Put shortly:
(§1)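 Mouse splenocytes co-treated with concanavalin A and compound at 5, 10, 25, 50 or 100 μM. Incubated 72 h at 37 °C under 5% CO₂, then proliferation read by MTT. Result expressed as % increase relative to Con A alone. Means ± SEM of at least three independent experiments.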
On the technique in general: Tetrazolium dyes change colour on reduction, which living cells bring about.

Experiment [2] relates to Splenocyte. Description: Immunostimulating activity in concanavalin A-stimulated BALb/c mouse splenocytes assessed as increase in IL4 secretion at 5 uM after 72 hrs by ELISA. The class given is functional. Put shortly:
(§2)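 IL-4, IL-2 and IFN-γ measured by mouse ELISA in supernatants of total splenocyte cultures. Cultures contained concanavalin A (printed as 20 μM) plus compound at 5, 10 or 50 μM. Compared with Con A alone. Means ± SEM of at least three independent experiments.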

A short description of experiment [3]: Immunostimulating activity in BALb/c mouse splenocytes assessed as increase in LPS-induced cell proliferation at 5 uM after 72 hrs by MTT assay. The class given is functional, Splenocyte. Put shortly:
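Splenocyte proliferation induced by LPS, with compound added at 5 μM. Reported as % increase over LPS-treated cells. Means ± SEM of at least three independent experiments.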

The test system of experiment [4] is Splenocyte. As to the kind of experiment: (§3) Immunostimulating activity in BALb/c mouse splenocytes assessed as increase in concanavalin A-induced cell proliferation at 5 uM after 72 hrs by MTT assay. The class given is functional. Put shortly:
as §1

Experiment [5] deals with T-cell. Description: Immunostimulating activity in BALb/c mouse CD3+ T cells at 5 uM after 72 hrs by […]. The class given is functional, cell-based. Put shortly:
(§4)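 CD3+, CD4+ and CD8+ T cells and CD19+ B cells from splenocyte cultures quantified by flow cytometry. Compound at 5, 10 or 50 μM, compared with Con A-treated cells. Means ± SEM of at least three independent experiments.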

For experiment [6], the system named is T-cell. Description: Immunostimulating activity in BALb/c mouse CD8+ T cells at 5 uM after 72 hrs […]. Format: functional, cell-based. Put shortly: as §4
Experiment [7] is described as follows: Immunostimulating activity in BALb/c mouse splenocytes assessed as increase in concanavalin A-induced cell proliferation at 25 uM after 72 hrs by MTT assay. Format: functional, Splenocyte. Put shortly:
as §1

Experiment [8] concerns Splenocyte. Description: Immunostimulating activity in concanavalin A-stimulated BALb/c mouse splenocytes assessed as increase in IFNgamma secretion at 5 uM after 72 hrs by ELISA. The class given is functional, cell-based. Put shortly: as §2
For experiment [9], the system named is Splenocyte. Description: Immunostimulating activity in concanavalin A-stimulated BALb/c mouse splenocytes assessed as increase in IL2 secretion at 5 uM after 72 hrs by ELISA. Format: functional. Put shortly:
as §2

The subject of experiment [10] is B. Description: Immunostimulating activity in BALb/c mouse CD19+ B cells at 5 uM after 72 hrs […]. The class given is functional, cell-based. Put shortly: as §4
The subject of experiment [11] is T-cell. As to the kind of experiment: Immunostimulating activity in BALb/c mouse CD4+ T cells at 5 uM after 72 hrs by MTT assay. Format: functional, cell-based.
Experiment [12] concerns Splenocyte. Description: Immunostimulating activity in BALb/c mouse splenocytes assessed as cell proliferation at 5 to 100 uM after 72 hrs by MTT assay. Format: functional, cell-based. Put shortly:
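Mouse splenocytes exposed to compound without concanavalin A. Proliferation measured by MTT after 72 h at 37 °C, 5% CO₂.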

Experiment [13] can be described thus: Immunostimulating activity in BALb/c mouse splenocytes assessed as increase in concanavalin A-induced cell proliferation at 100 uM after 72 hrs by MTT assay. Format: functional, Splenocyte. Put shortly:
as §1

Experiment [14] is described as follows: Immunostimulating activity in BALb/c mouse splenocytes assessed as increase in concanavalin A-induced cell proliferation at 10 uM after 72 hrs by MTT assay. Format: functional, Splenocyte. Put shortly: as §1
Experiment [15] can be described thus: as §3. The class given is functional, Splenocyte. Put shortly:
as §1

In experiment [16] the test system is B. As to the kind of experiment: Immunostimulating activity in BALb/c mouse CD19+ B cells at 50 uM after 72 hrs by MTT assay. Format: functional, cell-based.
Experiment [17] has as its system Splenocyte. Description: Immunostimulating activity in concanavalin A-stimulated BALb/c mouse splenocytes assessed as increase in IL2 secretion at 50 uM after 72 hrs by ELISA. Format: functional. Put shortly:
as §2
(In an ELISA, binding on a coated surface is turned into a signal by an enzyme label.)

Experiment [18] relates to Splenocyte. Description: Immunostimulating activity in concanavalin A-stimulated BALb/c mouse splenocytes assessed as increase in IFNgamma secretion at 50 uM after 72 hrs by ELISA. Format: functional. Put shortly:
as §2

The test system of experiment [19] is T-cell. As to the kind of experiment: Immunostimulating activity in BALb/c mouse CD4+ T cells at 50 uM after 72 hrs by MTT assay. The class given is functional, cell-based.
Experiment [20] relates to Splenocyte. As to the kind of experiment: Immunostimulating activity in concanavalin A-stimulated BALb/c mouse splenocytes assessed as increase in IL4 secretion at 50 uM after 72 hrs by ELISA. Format: functional. Put shortly:
as §2

Experiment [21] relates to T-cell. As to the kind of experiment: Immunostimulating activity in BALb/c mouse CD3+ T cells at 50 uM after 72 hrs by […]. Format: functional, cell-based. Put shortly:
as §4

The test system of experiment [22] is T-cell. Description: Immunostimulating activity in BALb/c mouse CD8+ T cells at 50 uM after 72 hrs by […]. Format: functional, cell-based. Put shortly: as §4
Experiment [23] has as its system Splenocyte. Description: Immunostimulating activity in concanavalin A-stimulated BALb/c mouse splenocytes assessed as increase in IL2 secretion at 10 uM after 72 hrs by ELISA. Format: functional. Put shortly: as §2
Experiment [24] deals with T-cell. As to the kind of experiment: Immunostimulating activity in BALb/c mouse CD8+ T cells at 10 uM after 72 hrs by MTT assay. Format: functional, cell-based.
The test system of experiment [25] is Splenocyte. As to the kind of experiment: Immunostimulating activity in concanavalin A-stimulated BALb/c mouse splenocytes assessed as increase in IL4 secretion at 10 uM after 72 hrs by ELISA. Format: functional. Put shortly:
as §2

The test system of experiment [26] is Splenocyte. Description: Immunostimulating activity in concanavalin A-stimulated BALb/c mouse splenocytes assessed as increase in IFNgamma secretion at 10 uM after 72 hrs by ELISA. The class given is functional. Put shortly: as §2
In experiment [27] the test system is T-cell. As to the kind of experiment: Immunostimulating activity in BALb/c mouse CD3+ T cells at 10 uM after 72 hrs by MTT assay. The class given is functional, cell-based.
Experiment [28] deals with T-cell. As to the kind of experiment: Immunostimulating activity in BALb/c mouse CD4+ T cells at 10 uM after 72 hrs by […]. Format: functional, cell-based. Put shortly:
as §4

The subject of experiment [29] is B. Description: Immunostimulating activity in BALb/c mouse CD19+ B cells at 10 uM after 72 hrs by MTT assay. The class given is functional, cell-based.

Data on ten compounds can be found in ChEMBL document CHEMBL2169880, “Synthesis of C-Pseudonucleosides Bearing Thiazolidin-4-one as a Novel Potential Immunostimulating Agent” (2011).

Active and inactive are the calls of the source. The calls are words filed in the database; no cut-off is given here.

For `O=C1CS[C@@H]([C@H]2O[C@H](CO)[C@@H](O)[C@@H]2O)N1c1ccccc1`, the Activity in experiment [1] was under 50%; with Splenocyte [2], 39%; in experiment [3], 117%; in experiment [7], under 50%; with Splenocyte [9], 99%; in [13], under 50%. For the same compound, the Activity in [14] is under 50%. Further, the result in the experiment on Splenocyte [4], with T-cell [5], in the experiment with B [10] and with T-cell [11] was Active. In addition, the result in the experiment with T-cell [6], in the experiment with Splenocyte [8] and in the experiment on Splenocyte [12] was inactive.
Take `CCCCCCCCCCCCCCCCCCN1C(=O)CS[C@H]1[C@H]1O[C@H](CO)[C@@H](O)[C@@H]1O`: the Activity in experiment [1], in experiment [15], in [7], in [13] and in experiment [14] was under 50% in each case.
For the compound `CCCCCCCCN1C(=O)CS[C@@H]1[C@H]1O[C@H](CO)[C@@H](O)[C@@H]1O`, the Activity in experiment [1], in experiment [15], in experiment [7], in experiment [13] and in experiment [14] was under 50% throughout.
Regarding `CCCCCCCCN1C(=O)CS[C@H]1[C@H]1O[C@H](CO)[C@@H](O)[C@@H]1O`, the Activity in [1], in experiment [15], in experiment [7], in experiment [13] and in experiment [14] was under 50% throughout.
Take `CCCCCCCCCCCCCCCCCCN1C(=O)CS[C@@H]1[C@H]1O[C@H](CO)[C@@H](O)[C@@H]1O`: the Activity in experiment [1], in [15], in experiment [7], in [13] and in [14] was under 50% each time.
Consider `CCCCN1C(=O)CS[C@H]1[C@H]1O[C@H](CO)[C@@H](O)[C@@H]1O`, for which the Activity in experiment [1], in [15], in experiment [7], in experiment [13] and in [14] was under 50% throughout.
As for `O=C1CS[C@H]([C@H]2O[C@H](CO)[C@@H](O)[C@@H]2O)N1c1ccccc1`, the Activity in experiment [1] is recorded as 171%; with Splenocyte [2] it was 41%; in experiment [3] it was 238%; in experiment [15], 166%; in experiment [7], under 50%; with Splenocyte [9] it was 138%. In addition, in experiment [14], the Activity is given as under 50%. Moreover, the result in the experiment with T-cell [5], in the experiment with B [10] and with T-cell [11] was Active. The result in the experiment on T-cell [6], in the experiment on Splenocyte [8] and with Splenocyte [12] was inactive.
`CCCCN1C(=O)CS[C@@H]1[C@H]1O[C@H](CO)[C@@H](O)[C@@H]1O`: the Activity in experiment [1], in experiment [15], in experiment [7], in experiment [13] and in experiment [14] was under 50% throughout.
As for `CN1C(=O)CS[C@@H]1[C@H]1O[C@H](CO)[C@@H](O)[C@@H]1O`, the outcome in the experiment on B [16], with T-cell [22] and with Splenocyte [12] was inactive. For the same compound, the Activity in [1] worked out at 327%; with Splenocyte [17] it was 37%; in experiment [15], 111%; in the experiment on Splenocyte [18] it was 30%; in experiment [7] it was 91%; in the experiment on Splenocyte [20], 42%. The Activity is recorded as 230% in experiment [13] and 98% in [14]. For the same compound, the outcome with T-cell [19] and in the experiment on T-cell [21] was Active.
On to `CN1C(=O)CS[C@H]1[C@H]1O[C@H](CO)[C@@H](O)[C@@H]1O`, for which the Activity in experiment [1] is reported as 35%; in the experiment with Splenocyte [23] it was 78%; in [15], 28%; in the experiment on Splenocyte [25], 43%; in [7], 138%; in the experiment on Splenocyte [26], 21%. Besides, the Activity in experiment [13] worked out at 245%; in experiment [14], 290%. The result with T-cell [24], in the experiment on B [29] and in the experiment with Splenocyte [12] was inactive. The result with T-cell [27] and in the experiment on T-cell [28] was Active.
